For 7 molecules, inhibition, Activity and IC50 results are on record in ChEMBL document CHEMBL1155688, “New pyridinium alkaloids from a marine sponge of the genus Spongia with a human phospholipase A(2) inhibitor profile” (J Nat Prod, 2000).

For one data set, the species on record is Rattus norvegicus. Kind of data set: Inhibition of rat air pouch sPLA2 at 10 uM. The procedure, abridged: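 sPLA2 source was exudate supernatant from zymosan-injected rat air pouch. Preincubated 5 min at 37 °C with compound or vehicle, then 15 min with autoclaved [3H]oleate-labelled E. coli CECT 101 membranes. Stopped with ice-cold BSA (0.07% w/v final). Released radioactivity in the supernatant counted by scintillation. Mean ± SEM, n = 6.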

For a further data set, the system named is Apis mellifera. Kind of data set: Inhibition of bee venom sPLA2 at 10 uM. Summed up: (§1)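 Radiometric sPLA2 assay on E. coli CECT 101 membranes labelled by growth for 6–8 h at 37 °C with [3H]oleic acid, then autoclaved. Bee venom or human recombinant synovial enzyme in 100 mM Tris-HCl, 1 mM CaCl2, pH 7.5. Enzyme preincubated 5 min at 37 °C with compound or vehicle, then 15 min with membranes. Stopped with ice-cold BSA and centrifuged. Supernatant radioactivity counted by scintillation. IC50 from at least four concentrations (n = 6). Mean ± SEM.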

The species entered for another data set is Homo sapiens. Put plainly: Inhibition of human synovial sPLA2 at 10 uM. Summed up: (§2)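 Purified enzyme (Naja naja venom, porcine pancreatic, or human recombinant synovial) in 100 mM Tris-HCl, 1 mM CaCl2, pH 7.5, preincubated 5 min at 37 °C with compound or vehicle. Then incubated 15 min with autoclaved E. coli CECT 101 membranes labelled with [3H]oleic acid. Stopped with ice-cold BSA (0.07% w/v final). Supernatant radioactivity counted after centrifugation. Mean ± SEM, n = 6.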

The species named for another data set is Sus scrofa. Kind of data set: Inhibition of pig pancreas sPLA2 at 10 uM. Summed up:
as §2

Data set [1] can be described thus: Cytotoxicity against human neutrophils up to 10 uM by MTT assay. In kind it is cell-based. As to conditions: neutrophil. The procedure, abridged:
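Viability of human neutrophils assessed by mitochondrial reduction of MTT to formazan.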
On the technique in general: Tetrazolium dyes change colour on reduction, which living cells bring about.

In the next data set the test system is Naja naja. Put plainly: Inhibition of Naja naja sPLA2 at 10 uM. Summed up:
as §2

The nature of data set [2]: Inhibition of human synovial sPLA2. The procedure, abridged:
as §1

The test system of a further data set is RAW264.7. Put plainly: Inhibition of cPLA2 in mouse RAW264.7 cells. In kind it is cell-based. Summed up: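 Enzyme was the cytosolic fraction of murine RAW 264.7 cells. Substrate was 1-palmitoyl-2-[14C]arachidonyl-phosphatidylcholine. Compound in methanol (<1% final) added before the enzyme, then 60 min at 37 °C. Stopped with isopropanol-heptane-0.5 M H2SO4 (10:5:1). Released arachidonate in the heptane phase was cleaned on silica gel and counted.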

A short description of data set [3]: Inhibition of bee venom sPLA2. More on the design: species or system Apis mellifera. The procedure, abridged: as §1

The structures appear in SMILES notation. Calls of active or inactive are those of the source. The rule behind the calls is not given here.

By inhibition is commonly meant the drop in the measured response relative to a control, in per cent. A low value points to a weak effect. One may read the IC50 as the concentration that inhibits the measured activity by half. Low values mean greater potency in that assay, high ones weaker potency in that assay.

Turning to `C[C@]1(CO)CCC[C@]2(C)[C@H]3CC[C@@H]4C(O)O[C@@H](C5=CC(=O)OC5O)C[C@H]4[C@]3(C)CC[C@H]12` (some centres not stated) [PETROSASPONGIOLIDE P], the inhibition in the data set filed under Rattus norvegicus is 25.6%; with Apis mellifera, 5.4%; in the data set listed under Homo sapiens, 87.2%; in the data set listed under Sus scrofa it was 19.5%; with Naja naja, 8.7%. The Activity entry in data set [1] was “Not Active”. For the same molecule, the IC50 in data set [2] came to 5.8 µM.
Consider `CC1(C)CCC[C@@]2(C)C1CC[C@@]1(C)c3cc[n+](CC(=O)O)cc3CCC21.[Cl-]` (some centres not stated) [SPONGIDINE A], for which the inhibition was found to be 17.1% in the data set filed under Rattus norvegicus; 33.1% in the data set with Apis mellifera; 40.1% in the data set listed under Homo sapiens; 18% in the data set filed under Sus scrofa; 0.5% in the data set on Naja naja. Also, in data set [1], the Activity entry is “Not Active”. The outcome in the data set on RAW264.7 was inactive.
For the molecule `CC(=O)OC[C@@]1(C)CCC[C@@]2(C)C1CC[C@@]1(C)c3cc[n+](CC(=O)O)cc3CCC21` (some centres not stated) [SPONGIDINE B], the inhibition in the data set listed under Rattus norvegicus was 17.9%; in the data set with Apis mellifera, 32.2%; in the data set listed under Homo sapiens, 34.6%; in the data set filed under Sus scrofa, 14.2%; with Naja naja, 0.4%. Further, the Activity result in data set [1] is “Not Active”. Also, in the data set with RAW264.7, the outcome was inactive.
For the molecule `C[C@]1(CO)CCC[C@]2(C)[C@H]3CC[C@@H]4C=C(CC(=O)O)C(=O)C[C@H]4[C@]3(C)CC[C@H]12` [PETROSASPONGIOLIDE K], the inhibition in the data set filed under Rattus norvegicus was found to be 18.8%; in the data set with Apis mellifera it was 37.1%; in the data set filed under Homo sapiens it was 34.4%; in the data set listed under Sus scrofa it was 14.3%; in the data set on Naja naja, 1.3%. In addition, the Activity entry in data set [1] is given as “Not Active”.
For `CC1(C)CCC[C@@]2(C)C1CC[C@@]1(C)c3cc[n+](CCS(=O)(=O)O)cc3CCC21` (some centres not stated) [SPONGIDINE D], the inhibition in the data set filed under Rattus norvegicus came to 19.6%; with Apis mellifera, 37.6%; in the data set listed under Homo sapiens, 48.2%; in the data set listed under Sus scrofa, 7.6%; with Naja naja, 0%. The Activity entry in data set [1] is listed as “Not Active”. The outcome in the data set on RAW264.7 was inactive.
With `CC1=C(CC/C(C)=C/CCC2=CC[C@H](C3=CC(=O)OC3O)O[C@@H]2O)C(C)(C)CCC1` (some centres not stated) [MANOLIDE], the inhibition in the data set filed under Rattus norvegicus worked out at 38.4%; with Apis mellifera it was 62.5%; in the data set listed under Homo sapiens, 93.2%; in the data set filed under Sus scrofa it was 32.3%. The half-maximal inhibitory concentration (IC50) is 7.5 µM in data set [3] and 3.9 µM in [2].
Turning to `CC1(C)CCC[C@@]2(C)C1CC[C@@]1(C)c3cc(CCC(=O)O)[n+](CC(=O)O)cc3CCC21.[Cl-]` (some centres not stated) [SPONGIDINE C], the inhibition came to 30.9% in the data set listed under Rattus norvegicus; 36.2% in the data set with Apis mellifera; 40.4% in the data set listed under Homo sapiens; 9.1% in the data set filed under Sus scrofa; 3.1% with Naja naja. Also, the Activity entry in data set [1] is reported as “Not Active”. For the same molecule, the result in the data set on RAW264.7 was inactive.
